We go through 19 compounds from ChEMBL document CHEMBL1125285, “Gastrin releasing peptide antagonists with improved potency and stability” (J Med Chem, 1991).

For experiment [1], the target named is Gastrin-releasing peptide receptor (Mus musculus, UniProt P21729). As to the kind of experiment: Inhibition against Swiss 3T3 murine fibroblast cells. It counts as functional, cell-based. The gist of the method: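 Competitive binding on confluent Swiss 3T3 monolayers grown in DMEM with 10% FBS and 2 mM glutamine. [3H-Phe15]GRP-15-27 amide used at 2 nM final, at 15 °C for 1–2 h. Nonspecific binding defined with excess unlabeled GRP. Run in triplicate in at least two trials; mean IC50 reported.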

A short description of experiment [2]: Compound was evaluated for mitogenic stimulation against Swiss 3T3 murine fibroblast cells. It is filed as functional, cell-based, Mus musculus. Put shortly: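 Confluent Swiss 3T3 monolayers held in serum-free DMEM for 48 h, then peptide and 23 nM [3H]thymidine added. After 48 h more, cells detached with trypsin/5 mM EDTA and filter-harvested to measure [3H]thymidine uptake. EC50 is the mean of at least two independent experiments.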

Non-standard residues stand in square brackets, D forms with d. Residues, ends and D or L forms follow the SMILES beside them. *: point of attachment. NHCH(iBu)2 = CC(C)CC(CC(C)C)N*; X1 = CC(C)CCOC[C@H](CC(C)C)N*; X11 = CCCCC[C@@H](CC(C)C)N*; Leu(ol) = CC(C)C[C@H](N)CO; X10 = CCCOC[C@H](CC(C)C)N*; X4 = CCCCCC[C@H](CC(C)C)N*; X12 = CCCC[C@H](CC(C)C)N*; X8 = CCCC[C@@H](CC(C)C)N*; X5 = CCOC[C@H](CC(C)C)N*; X9 = CCC[C@@H](CC(C)C)N*; X3 = COC[C@H](CC(C)C)N*; X6 = CCC[C@H](CC(C)C)N*; X2 = CCCCC(CCCC)N*

Gastrin-releasing peptide receptor, sequence (P21729 whole entry): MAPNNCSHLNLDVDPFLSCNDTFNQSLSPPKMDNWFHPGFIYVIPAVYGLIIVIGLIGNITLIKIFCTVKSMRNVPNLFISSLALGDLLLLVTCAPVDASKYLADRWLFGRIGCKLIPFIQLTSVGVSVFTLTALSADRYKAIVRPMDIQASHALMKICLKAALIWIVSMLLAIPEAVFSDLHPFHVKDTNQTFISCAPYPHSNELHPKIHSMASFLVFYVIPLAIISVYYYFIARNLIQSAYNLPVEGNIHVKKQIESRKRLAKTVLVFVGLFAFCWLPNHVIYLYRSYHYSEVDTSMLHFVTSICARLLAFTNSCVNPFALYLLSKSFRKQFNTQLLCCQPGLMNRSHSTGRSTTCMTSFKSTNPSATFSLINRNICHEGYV

On to `CCOC[C@H](CC(C)C)NC(=O)[C@H](Cc1c[nH]cn1)NC(=O)[C@@H](C)NC(=O)[C@@H](NC(=O)[C@H](C)NC(=O)[C@H](Cc1c[nH]c2ccccc12)NC(=O)[C@H](Cc1c[nH]cn1)NC(C)=O)C(C)C`, for which the concentration for half-maximal inhibition (IC50) (in general, the concentration that gives 50% inhibition) in experiment [1] was found to be 5 nM.

`CCOC[C@H](CC(C)C)NC(=O)[C@H](Cc1c[nH]cn1)NC(=O)[C@H](C)NC(=O)[C@@H](NC(=O)[C@H](C)NC(=O)[C@H](Cc1c[nH]c2ccccc12)NC(=O)[C@H](Cc1c[nH]cn1)NC(C)=O)C(C)C` came in with an IC50 in experiment [1] of 410 nM.

With `CSCC[C@H](NC(=O)[C@H](CC(C)C)NC(=O)[C@H](Cc1c[nH]cn1)NC(=O)[C@@H](C)NC(=O)[C@@H](NC(=O)[C@H](C)NC(=O)[C@H](Cc1c[nH]c2ccccc12)NC(=O)[C@H](Cc1c[nH]cn1)NC(C)=O)C(C)C)C(N)=O`, in experiment [2], the EC50 (commonly the concentration giving half of the maximal effect) came to 0.2 nM. This compound registered a half-maximal inhibitory concentration (IC50) in experiment [1] of 3.2 nM.

In experiment [2], `CSCC[C@H](NC(=O)[C@H](CC(C)C)NC(=O)[C@H](Cc1c[nH]cn1)NC(=O)CNC(=O)[C@@H](NC(=O)[C@H](C)NC(=O)[C@H](Cc1c[nH]c2ccccc12)NC(=O)[C@H](Cc1c[nH]cn1)NC(C)=O)C(C)C)C(N)=O` came in with a concentration giving a half-maximal response (EC50) of 0.2 nM. For the same compound, in experiment [1], it took 1.8 nM to reach half-maximal inhibition (IC50).

Take `CSCC[C@H](NC(=O)[C@H](CC(C)C)NC(=O)[C@H](Cc1c[nH]cn1)NC(=O)[C@H](C)NC(=O)[C@@H](NC(=O)[C@H](C)NC(=O)[C@H](Cc1c[nH]c2ccccc12)NC(=O)[C@H](Cc1c[nH]cn1)NC(C)=O)C(C)C)C(N)=O`: the midpoint of the response in experiment [2], the EC50, lay at 20 nM. For the same compound, the IC50 in experiment [1] was 180 nM.

With `CSCC[C@H](NC(=O)[C@H](CC(C)C)NC(=O)[C@H](Cc1c[nH]cn1)NC(=O)CNC(=O)[C@@H](NC(=O)[C@H](C)NC(=O)[C@H](Cc1c[nH]c2ccccc12)NC(=O)[C@H](Cc1c[nH]cn1)NC(=O)C(C)(C)C)C(C)C)C(N)=O`, the EC50 in experiment [2] was determined as 0.2 nM. In experiment [1], this compound gave a 50% inhibitory concentration (IC50) of 4.1 nM.

`CC(=O)N[C@@H](Cc1c[nH]cn1)C(=O)N[C@@H](Cc1c[nH]c2ccccc12)C(=O)N[C@@H](C)C(=O)N[C@H](C(=O)NCC(=O)N[C@@H](Cc1c[nH]cn1)C(=O)N[C@H](COCCC(C)C)CC(C)C)C(C)C` (Ac-HWAVGH-X1) registered an IC50 in experiment [1] of 11 nM.

For the compound `CCCCC(CCCC)NC(=O)[C@H](Cc1cnc[nH]1)NC(=O)CNC(=O)[C@@H](NC(=O)[C@H](C)NC(=O)[C@H](Cc1c[nH]c2ccccc12)NC(=O)[C@H](Cc1cnc[nH]1)NC(C)=O)C(C)C` (Ac-HWAVGH-X2), inhibition in experiment [1] was half-maximal at 3.3 nM (IC50).

For the compound `COC[C@H](CC(C)C)NC(=O)[C@H](Cc1c[nH]cn1)NC(=O)CNC(=O)[C@@H](NC(=O)[C@H](C)NC(=O)[C@H](Cc1c[nH]c2ccccc12)NC(=O)[C@H](Cc1c[nH]cn1)NC(C)=O)C(C)C` (Ac-HWAVGH-X3), in experiment [1], the IC50 stood at 8.3 nM.

In experiment [1], `CCCCCC[C@H](CC(C)C)NC(=O)[C@H](Cc1c[nH]cn1)NC(=O)CNC(=O)[C@@H](NC(=O)[C@H](C)NC(=O)[C@H](Cc1c[nH]c2ccccc12)NC(=O)[C@H](Cc1c[nH]cn1)NC(C)=O)C(C)C` (Ac-HWAVGH-X4) gave a concentration for half-maximal inhibition (IC50) of 2.8 nM.

The compound `CCOC[C@H](CC(C)C)NC(=O)[C@H](Cc1c[nH]cn1)NC(=O)CNC(=O)[C@@H](NC(=O)[C@H](C)NC(=O)[C@H](Cc1c[nH]c2ccccc12)NC(=O)[C@H](Cc1c[nH]cn1)NC(C)=O)C(C)C` (Ac-HWAVGH-X5) came in with a concentration for half-maximal inhibition (IC50) in experiment [1] of 6.2 nM.

In turn, `CCC[C@H](CC(C)C)NC(=O)[C@H](Cc1cnc[nH]1)NC(=O)CNC(=O)[C@@H](NC(=O)[C@H](C)NC(=O)[C@H](Cc1c[nH]c2ccccc12)NC(=O)[C@H](Cc1cnc[nH]1)NC(C)=O)C(C)C` (Ac-HWAVGH-X6) yielded an IC50 in experiment [1] of 2.6 nM.

As to `CCCC[C@@H](CC(C)C)NC(=O)[C@H](Cc1c[nH]cn1)NC(=O)CNC(=O)[C@@H](NC(=O)[C@H](C)NC(=O)[C@H](Cc1c[nH]c2ccccc12)NC(=O)[C@H](Cc1c[nH]cn1)NC(C)=O)C(C)C` (Ac-HWAVGH-X8), the IC50 in experiment [1] was determined as 2.4 nM.

Take `CCC[C@@H](CC(C)C)NC(=O)[C@H](Cc1c[nH]cn1)NC(=O)CNC(=O)[C@@H](NC(=O)[C@H](C)NC(=O)[C@H](Cc1c[nH]c2ccccc12)NC(=O)[C@H](Cc1c[nH]cn1)NC(C)=O)C(C)C` (Ac-HWAVGH-X9): half-maximal inhibition in experiment [1] (IC50) required 4.9 nM.

On to `CCCOC[C@H](CC(C)C)NC(=O)[C@H](Cc1c[nH]cn1)NC(=O)CNC(=O)[C@@H](NC(=O)[C@H](C)NC(=O)[C@H](Cc1c[nH]c2ccccc12)NC(=O)[C@H](Cc1c[nH]cn1)NC(C)=O)C(C)C` (Ac-HWAVGH-X10), for which the IC50 in experiment [1] was 3.2 nM.

Turning to `CCCCC[C@@H](CC(C)C)NC(=O)[C@H](Cc1c[nH]cn1)NC(=O)CNC(=O)[C@@H](NC(=O)[C@H](C)NC(=O)[C@H](Cc1c[nH]c2ccccc12)NC(=O)[C@H](Cc1c[nH]cn1)NC(C)=O)C(C)C` (Ac-HWAVGH-X11), in experiment [1], inhibition was half-maximal at 11 nM (IC50).

For the compound `CCCC[C@H](CC(C)C)NC(=O)[C@H](Cc1cnc[nH]1)NC(=O)CNC(=O)[C@@H](NC(=O)[C@H](C)NC(=O)[C@H](Cc1c[nH]c2ccccc12)NC(=O)[C@H](Cc1cnc[nH]1)NC(C)=O)C(C)C` (Ac-HWAVGH-X12), in experiment [1], half-maximal inhibition (IC50) required 1.4 nM.

`CC(=O)N[C@@H](Cc1c[nH]cn1)C(=O)N[C@@H](Cc1c[nH]c2ccccc12)C(=O)N[C@@H](C)C(=O)N[C@H](C(=O)NCC(=O)N[C@@H](Cc1c[nH]cn1)C(=O)NC(CC(C)C)CC(C)C)C(C)C` (Ac-HWAVGH-{NHCH(iBu)2}) came in with an IC50 in experiment [1] of 1.2 nM. The IC50 values of the last two compounds are within 1.5-fold of each other.

In turn, `CC(=O)N[C@@H](Cc1c[nH]cn1)C(=O)N[C@@H](Cc1c[nH]c2ccccc12)C(=O)N[C@@H](C)C(=O)N[C@H](C(=O)NCC(=O)N[C@@H](Cc1c[nH]cn1)C(=O)N[C@H](CO)CC(C)C)C(C)C` (Ac-HWAVGH[Leu(ol)]) gave an IC50 in experiment [1] of 81 nM. Against the preceding compound, the IC50 is about 68-fold higher.
